{"data": "Results gathered from unrelated publications", "target": "Mitogen-activated protein kinase kinase kinase kinase 2 (MAP4K2, Homo sapiens, UniProt Q12851)", "One construct used (Q12851 1-820)": "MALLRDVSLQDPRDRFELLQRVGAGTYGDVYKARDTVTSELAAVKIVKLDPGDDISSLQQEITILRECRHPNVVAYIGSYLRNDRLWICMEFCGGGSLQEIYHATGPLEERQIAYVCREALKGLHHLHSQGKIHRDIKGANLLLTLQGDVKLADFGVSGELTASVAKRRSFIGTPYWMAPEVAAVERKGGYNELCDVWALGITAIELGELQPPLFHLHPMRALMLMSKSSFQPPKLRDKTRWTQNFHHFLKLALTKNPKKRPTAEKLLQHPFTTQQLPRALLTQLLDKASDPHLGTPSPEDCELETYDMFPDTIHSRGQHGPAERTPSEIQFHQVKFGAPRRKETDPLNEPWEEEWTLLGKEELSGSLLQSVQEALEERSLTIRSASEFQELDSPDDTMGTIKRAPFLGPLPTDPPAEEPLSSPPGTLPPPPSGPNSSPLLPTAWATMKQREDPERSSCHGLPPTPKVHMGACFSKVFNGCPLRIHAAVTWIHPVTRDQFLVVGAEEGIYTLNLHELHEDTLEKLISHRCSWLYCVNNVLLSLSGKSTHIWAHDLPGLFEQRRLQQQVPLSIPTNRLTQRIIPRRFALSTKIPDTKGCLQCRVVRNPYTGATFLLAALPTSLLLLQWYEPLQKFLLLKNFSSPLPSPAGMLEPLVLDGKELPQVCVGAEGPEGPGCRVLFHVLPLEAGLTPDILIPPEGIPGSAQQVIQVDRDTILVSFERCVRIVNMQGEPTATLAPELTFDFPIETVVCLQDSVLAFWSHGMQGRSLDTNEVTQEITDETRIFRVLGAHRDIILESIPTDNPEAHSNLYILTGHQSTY", "note": "Compare with care: the assays were run in different laboratories."}
{"effect on": "binding", "method": "competition with immobilised ligand", "concentration": "1 µM", "remaining binding [%]": 100, "SMILES": "C=CC(=O)N1CCC(C(=O)NCC(=O)N2CCN(c3nc(-c4cnc(N)nc4C(F)F)nc(N4CCOCC4)n3)CC2)CC1"}
{"effect on": "binding", "concentration": "1 µM", "remaining binding [%]": 100, "SMILES": "CN(CCCC(F)(F)F)c1nccc(-c2cnn3ncccc23)n1"}
{"effect on": "cell-free assay", "method": "competition with immobilised ligand", "concentration": "5 µM", "remaining binding [%]": 17, "SMILES": "FC(F)(F)Oc1cccc(-c2cnc3ccc(-c4ccncc4)nn23)c1"}
{"effect on": "binding", "concentration": "1 µM", "remaining binding [%]": 100, "SMILES": "CN(c1nccc(-c2cnn3ncccc23)n1)C1CC1"}
{"effect on": "cell-free assay", "method": "competition with immobilised ligand", "concentration": "1 µM", "remaining binding [%]": 97, "SMILES": "CNCc1ccccc1-c1csc([C@H](C)Nc2nc(C)nc3cc(OC)c(OC)cc23)c1"}
{"effect on": "binding", "concentration": "1 µM", "remaining binding [%]": 54, "SMILES": "CN(C)c1nccc(-c2cnc3ncccn23)n1"}
{"effect on": "binding", "method": "competition with immobilised ligand", "concentration": "1 µM", "remaining binding [%]": 36, "SMILES": "O=C(c1ccc(Nc2ncc(Cl)c(-c3cc4ccccc4s3)n2)cc1)N1CCC(N2CCCC2)CC1"}
{"effect on": "cell-free assay", "method": "competition with immobilised ligand", "concentration": "0.1 µM", "remaining binding [%]": 69, "SMILES": "Cc1c[nH]c2nccc(Oc3c(F)cc(Nc4cc(Cl)nc(N)n4)cc3F)c12"}
{"effect on": "binding", "method": "competition with immobilised ligand", "concentration": "1 µM", "remaining binding [%]": 84, "SMILES": "Nc1ncc2c(n1)-c1c([nH]c3ccc(C#CC4CC4)cc13)CCCC2"}
{"effect on": "binding", "method": "competition with immobilised ligand", "concentration": "1 µM", "remaining binding [%]": 52, "SMILES": "O=C(c1ccc(Nc2nccc(-c3cc4ccccc4s3)n2)cc1)N1CCC(N2CCCC2)CC1"}
{"effect on": "cell-free assay", "method": "competition with immobilised ligand", "concentration": "1 µM", "remaining binding [%]": 92, "SMILES": "O=C(NC[C@@H]1[C@H]2CN(C(=O)OCc3cc(C(F)(F)F)cc(C(F)(F)F)c3)C[C@@H]12)c1ccc2[nH]nnc2c1"}
{"effect on": "binding", "concentration": "1 µM", "remaining binding [%]": 99, "SMILES": "Cc1cnn2ncc(-c3ccnc(N(C)C)n3)c2c1"}
{"effect on": "cell-free assay", "method": "competition with immobilised ligand", "concentration": "1 µM", "remaining binding [%]": 100, "SMILES": "O=C(Nc1cnc(Oc2ccc(F)cc2)nc1)N1CCc2ncccc2[C@@H]1c1ccc(F)cc1"}
{"effect on": "binding", "concentration": "1 µM", "remaining binding [%]": 71, "SMILES": "C[C@H]1CCN(c2nccc(-c3cnn4ncccc34)n2)C1"}
{"effect on": "binding", "method": "competition with immobilised ligand", "concentration": "0.1 µM", "remaining binding [%]": 100, "SMILES": "C[C@@H](c1ccc(-n2cnc3c(N)ncnc32)cc1)N1CCc2nn(C)c(Cc3ccccc3)c2C1=O"}
{"effect on": "binding", "method": "competition with immobilised ligand", "concentration": "1 µM", "remaining binding [%]": 78, "SMILES": "COc1cnc(Nc2cccc(S(N)(=O)=O)c2)nc1N1CCN(c2ccccc2)CC1"}
{"effect on": "cell-free assay", "method": "competition with immobilised ligand", "concentration": "1 µM", "remaining binding [%]": 94, "SMILES": "O=C(N1CCS(=O)(=O)CC1)N1C[C@H](c2ccc(OC(F)(F)F)cc2)C[C@H](c2nc(C3CC3)no2)C1"}
{"effect on": "binding", "method": "competition with immobilised ligand", "concentration": "1 µM", "remaining binding [%]": 69, "SMILES": "O=C(Nc1c[nH]nc1C(=O)NC1CCNCC1)c1cc(F)cc(F)c1"}
{"effect on": "binding", "concentration": "1 µM", "remaining binding [%]": 70, "SMILES": "c1cnn2ncc(-c3ccnc(N4CCC45COC5)n3)c2c1"}
{"effect on": "binding", "method": "competition with immobilised ligand", "concentration": "1 µM", "remaining binding [%]": 31, "SMILES": "O=C(NCCCN1CCOCC1)c1ccc(Nc2ncc(Cl)c(-c3ccc(Cl)s3)n2)cc1"}
{"effect on": "binding", "concentration": "1 µM", "remaining binding [%]": 100, "SMILES": "N[C@@H]1CCN(c2nccc(-c3cnn4ncccc34)n2)C1"}
{"effect on": "cell-free assay", "method": "competition with immobilised ligand", "concentration": "1 µM", "remaining binding [%]": 83, "SMILES": "CO[C@H]1CC[C@H](CNc2ccc(S(=O)(=O)NC(=O)c3ccc(N4CCN(CC5=C(c6ccc(Cl)cc6)CC(C)(C)CC5)CC4)cc3Oc3cnc4[nH]ccc4c3)cc2[N+](=O)[O-])CC1"}
